Results from ChEMBL document CHEMBL2157923, “1,3-Azoles from ortho-naphthoquinones: synthesis of aryl substituted imidazoles and oxazoles and their potent activity against Mycobacterium tuberculosis” (Bioorg Med Chem, 2012).
In brackets after ≈: the same amount, converted by molar mass. Activity calls are given as the source filed them. The calls are words filed in the database; no cut-off is given here.

Legend:
[1] = tested on: Mycobacterium tuberculosis; experiment: Antimycobacterial activity against pan-susceptible Mycobacterium tuberculosis H37Rv ATCC 27294 after 7 days by resazurin microtitre assay; type: functional
Outline: (§1)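 REMA MIC. Strains kept on Ogawa-Kudoh medium 14 days at 37 °C. Suspension vortexed and adjusted to McFarland tube 1 (3.2 × 10^6 cfu/mL), then diluted 1:20 in Middlebrook 7H9 with 10% OADC and glycerol. Compounds tested from 100 ug/mL down to 0.19 ug/mL. Incubated 7 days at 37 °C, resazurin added, 2 more days at 37 °C; colour change read.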

PBMC = experiment: Cytotoxicity against human PBMC after 72 hrs by alamar blue assay; type: cell-based
Outline: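 Alamar Blue assay on human PBMC. Compounds at 0.048 to 25 µg/mL in DMSO (0.1%) added after 24 h and exposed 72 h. Resazurin added 24 h before the end. Absorbance read at 570 and 595 nm, medium blank subtracted, and % reduced computed with correction factor R0. Effect expressed as percentage of control.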

[2] = tested on: Mycobacterium tuberculosis; experiment: Antimycobacterial activity against pan-susceptible Mycobacterium tuberculosis H37Rv; type: functional; outline: as §1

SMILES	MIC ([1]; H37Rv ATCC 27294, 168 h)	IC50 (PBMC)	further results
CC1(C)CCc2c(c3ccccc3c3nc(-c4ccccc4C(F)(F)F)[nH]c23)O1	4 µM (≈ 1.59 µg/mL)	–	–
CC1(C)CCc2c(c3ccccc3c3nc(-c4cccc(F)c4)[nH]c23)O1	9 µM (≈ 3.12 µg/mL)	> 25 µg/mL	–
CC1(C)CCc2c(c3ccccc3c3nc(-c4ccc(C(F)(F)F)cc4)[nH]c23)O1	–	–	MIC [1]: inactive
CC1(C)CCc2c(c3ccccc3c3nc(-c4cccnc4)[nH]c23)O1	–	–	MIC [1]: inactive
CC1(C)CCc2c(c3ccccc3c3nc(-c4ccccc4)[nH]c23)O1	> 304 µM	> 25 µg/mL	–
CC1(C)CCc2c(c3ccccc3c3nc(-c4cccc(Br)c4)[nH]c23)O1	15.3 µM (≈ 6.23 µg/mL)	> 25 µg/mL	–
CC1(C)CCc2c(c3ccccc3c3nc(-c4cccc([N+](=O)[O-])c4)[nH]c23)O1	–	> 25 µg/mL	MIC [1]: inactive
CC1(C)CCc2c(c3ccccc3c3nc(-c4ccccc4Br)[nH]c23)O1	7.6 µM (≈ 3.1 µg/mL)	> 25 µg/mL	–
C=CCC1Cc2c(c3ccccc3c3nc4ccccc4nc23)OC1(C)C (stereo not drawn)	–	–	MIC [2]: 0.78 µg/mL (≈ 2.2 µM)
CC1(C)CCc2c(c3ccccc3c3nc(-c4ccc(C#N)cc4)oc23)O1	17.6 µM (≈ 6.24 µg/mL)	–	–
CC1CC2=C(O1)c1ccccc1C(=O)C2=O (stereo not drawn)	14.5 µM (≈ 3.11 µg/mL)	–	–
Cc1ccccc1-c1nc2c([nH]1)c1c(c3ccccc32)OC(C)(C)CC1	9 µM (≈ 3.08 µg/mL)	–	–
CC1(C)CCc2c(c3ccccc3c3nc(-c4ccc(Cl)cc4)[nH]c23)O1	34.4 µM (≈ 12.5 µg/mL)	> 25 µg/mL	–
C=CCC1=C(O)C(=O)c2ccccc2C1=O	467 µM (≈ 100 µg/mL)	–	–
CC1(C)CCc2c(c3ccccc3c3nc(-c4cnc5ccccc5c4)[nH]c23)O1	–	–	MIC [1]: inactive
CO[C@H]1/C=C/O[C@@]2(C)Oc3c(C)c(O)c4c(O)c(c(/C=N/N5CCN(C)CC5)c(O)c4c3C2=O)NC(=O)/C(C)=C\C=C\[C@H](C)[C@H](O)[C@@H](C)[C@@H](O)[C@@H](C)[C@H](OC(C)=O)[C@@H]1C [RIFAMPIN]	≤ 0.1 µM	–	–
CC1(C)CCc2c(c3ccccc3c3nc(-c4ccc(C#N)cc4)[nH]c23)O1	–	> 25 µg/mL	MIC [1]: inactive
CC1(C)Cc2c(c3ccccc3c3nc(-c4ccc([N+](=O)[O-])cc4)oc23)O1	> 278 µM	–	–

SMILES	MIC ([1]; H37Rv ATCC 27294, 168 h)	IC50 (PBMC)	further results
CC1Cc2c(c3ccccc3c3nc(-c4ccc([N+](=O)[O-])cc4)oc23)O1 (stereo not drawn)	> 289 µM	–	–
CC1(C)CCc2c(c3ccccc3c3nc(-c4ccc([N+](=O)[O-])cc4)[nH]c23)O1	268 µM (≈ 100 µg/mL)	–	–
CC1(C)CCc2c(c3ccccc3c3nc(-c4cccc(C(F)(F)F)c4)[nH]c23)O1	4 µM (≈ 1.59 µg/mL)	–	–
CC1(C)CCc2c(c3ccccc3c3nc(-c4ccccc4C#N)oc23)O1	35.2 µM (≈ 12.5 µg/mL)	–	–
CC1(C)CCc2c(c3ccccc3c3nc(-c4ccc(Br)cc4)[nH]c23)O1	–	> 25 µg/mL	MIC [1]: inactive
CC1(C)CCc2c(c3ccccc3c3nc(-c4ccccc4[N+](=O)[O-])[nH]c23)O1	268 µM (≈ 100 µg/mL)	> 25 µg/mL	–
Cc1ccc(-c2nc3c([nH]2)c2c(c4ccccc43)OC(C)(C)C2)cc1	> 304 µM	–	–
CC1(C)CCc2c(c3ccccc3c3nc(-c4ccc(F)cc4)[nH]c23)O1	72.2 µM (≈ 25 µg/mL)	> 25 µg/mL	–
CC1(C)CCc2c(c3ccccc3c3nc(-c4ccccn4)[nH]c23)O1	75.9 µM (≈ 25 µg/mL)	–	–
CC1(C)Cc2c(c3ccccc3c3nc(-c4ccccc4)[nH]c23)O1	> 318 µM	> 25 µg/mL	–
NNC(=O)c1ccncc1 [ISONIAZID]	≤ 0.4 µM	–	–
Cc1ccc(-c2nc3c(o2)c2c(c4ccccc43)OC(C)(C)C2)cc1	> 304 µM	–	–
CC1(C)CCc2c(c3ccccc3c3nc(-c4cc5ccccc5cn4)[nH]c23)O1	16.4 µM (≈ 6.22 µg/mL)	> 25 µg/mL	–
CC1(C)CCc2c(c3ccccc3c3nc(-c4cccc(C#N)c4)[nH]c23)O1	–	> 25 µg/mL	MIC [1]: inactive
CC(C)CCc1c2[nH]c3ccccc3nc-2c2c(c1=O)CCCC2	–	–	MIC [2]: ≤ 3 µg/mL
CC1(C)CCc2c(c3ccccc3c3nc(-c4cccc(C#N)c4)oc23)O1	35.2 µM (≈ 12.5 µg/mL)	–	–
COc1ccccc1-c1nc2c([nH]1)c1c(c3ccccc32)OC(C)(C)CC1	17.4 µM (≈ 6.24 µg/mL)	–	–
